Results from ChEMBL document CHEMBL1137082, “Potent and selective conformationally restricted neuronal nitric oxide synthase inhibitors” (J Med Chem, 2004).
pIC50, pKi: −log10 of the molar value.

Assays:
[1] = biological target: T1, Nitric oxide synthase, inducible (Mus musculus) (UniProt P29477); assay: Inhibitory activity against inducible nitric oxide synthase (iNOS) at 100 uM; set-up: scale not given: the % may be the effect or the level left
T1 sequence (whole entry): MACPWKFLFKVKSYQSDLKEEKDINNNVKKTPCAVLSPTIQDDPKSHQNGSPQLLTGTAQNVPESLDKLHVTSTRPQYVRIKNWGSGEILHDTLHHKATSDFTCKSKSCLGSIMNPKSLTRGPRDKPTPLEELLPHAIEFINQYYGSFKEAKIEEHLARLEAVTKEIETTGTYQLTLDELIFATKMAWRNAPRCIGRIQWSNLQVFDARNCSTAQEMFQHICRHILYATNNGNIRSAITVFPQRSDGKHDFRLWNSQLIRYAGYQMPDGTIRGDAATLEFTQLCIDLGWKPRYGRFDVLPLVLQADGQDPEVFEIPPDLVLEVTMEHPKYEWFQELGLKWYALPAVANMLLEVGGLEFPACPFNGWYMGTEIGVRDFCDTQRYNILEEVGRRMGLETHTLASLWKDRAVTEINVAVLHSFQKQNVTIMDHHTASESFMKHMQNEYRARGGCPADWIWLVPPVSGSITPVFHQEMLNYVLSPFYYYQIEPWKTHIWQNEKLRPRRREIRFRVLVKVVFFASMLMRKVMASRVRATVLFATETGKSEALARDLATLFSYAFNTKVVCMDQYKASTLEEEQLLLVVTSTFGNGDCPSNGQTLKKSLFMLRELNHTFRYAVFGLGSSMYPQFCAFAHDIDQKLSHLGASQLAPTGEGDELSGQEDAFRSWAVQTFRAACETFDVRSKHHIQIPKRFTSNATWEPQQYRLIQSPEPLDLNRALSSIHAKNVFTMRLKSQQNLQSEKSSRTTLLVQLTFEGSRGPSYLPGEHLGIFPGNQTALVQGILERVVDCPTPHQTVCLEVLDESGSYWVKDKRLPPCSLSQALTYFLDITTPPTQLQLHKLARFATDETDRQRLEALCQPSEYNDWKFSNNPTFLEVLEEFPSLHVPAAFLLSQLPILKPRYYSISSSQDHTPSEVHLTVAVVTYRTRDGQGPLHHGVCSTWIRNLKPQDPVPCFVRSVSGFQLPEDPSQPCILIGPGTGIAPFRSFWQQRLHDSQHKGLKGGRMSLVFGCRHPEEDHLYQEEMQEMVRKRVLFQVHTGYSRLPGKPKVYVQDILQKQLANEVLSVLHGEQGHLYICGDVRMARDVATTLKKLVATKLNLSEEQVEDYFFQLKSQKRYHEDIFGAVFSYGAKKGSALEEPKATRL
Method in brief: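 Single-point screen against murine macrophage iNOS: enzyme residual activity measured at 100 μM inhibitor. NO formation monitored by hemoglobin capture assay with a UV/vis spectrophotometer.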

[2] = biological target: T2, Nitric oxide synthase, inducible (Mus musculus, UniProt P29477); assay: Inhibitory activity against inducible nitric oxide synthase (iNOS)
T2 sequence (P29477 whole entry): T1 sequence (whole entry)

Nitric oxide synthase 1 [3] = biological target: T3, Nitric oxide synthase 1 (Rattus norvegicus, UniProt P29476); assay: Inhibitory activity against neuronal nitric oxide synthase (nNOS)
[4] = biological target: T2, Nitric oxide synthase, inducible
Nitric oxide synthase 1 [5] = biological target: T3, Nitric oxide synthase 1; assay: Binding affinity towards neuronal nitric oxide synthase (nNOS)

T3 sequence (P29476 whole entry): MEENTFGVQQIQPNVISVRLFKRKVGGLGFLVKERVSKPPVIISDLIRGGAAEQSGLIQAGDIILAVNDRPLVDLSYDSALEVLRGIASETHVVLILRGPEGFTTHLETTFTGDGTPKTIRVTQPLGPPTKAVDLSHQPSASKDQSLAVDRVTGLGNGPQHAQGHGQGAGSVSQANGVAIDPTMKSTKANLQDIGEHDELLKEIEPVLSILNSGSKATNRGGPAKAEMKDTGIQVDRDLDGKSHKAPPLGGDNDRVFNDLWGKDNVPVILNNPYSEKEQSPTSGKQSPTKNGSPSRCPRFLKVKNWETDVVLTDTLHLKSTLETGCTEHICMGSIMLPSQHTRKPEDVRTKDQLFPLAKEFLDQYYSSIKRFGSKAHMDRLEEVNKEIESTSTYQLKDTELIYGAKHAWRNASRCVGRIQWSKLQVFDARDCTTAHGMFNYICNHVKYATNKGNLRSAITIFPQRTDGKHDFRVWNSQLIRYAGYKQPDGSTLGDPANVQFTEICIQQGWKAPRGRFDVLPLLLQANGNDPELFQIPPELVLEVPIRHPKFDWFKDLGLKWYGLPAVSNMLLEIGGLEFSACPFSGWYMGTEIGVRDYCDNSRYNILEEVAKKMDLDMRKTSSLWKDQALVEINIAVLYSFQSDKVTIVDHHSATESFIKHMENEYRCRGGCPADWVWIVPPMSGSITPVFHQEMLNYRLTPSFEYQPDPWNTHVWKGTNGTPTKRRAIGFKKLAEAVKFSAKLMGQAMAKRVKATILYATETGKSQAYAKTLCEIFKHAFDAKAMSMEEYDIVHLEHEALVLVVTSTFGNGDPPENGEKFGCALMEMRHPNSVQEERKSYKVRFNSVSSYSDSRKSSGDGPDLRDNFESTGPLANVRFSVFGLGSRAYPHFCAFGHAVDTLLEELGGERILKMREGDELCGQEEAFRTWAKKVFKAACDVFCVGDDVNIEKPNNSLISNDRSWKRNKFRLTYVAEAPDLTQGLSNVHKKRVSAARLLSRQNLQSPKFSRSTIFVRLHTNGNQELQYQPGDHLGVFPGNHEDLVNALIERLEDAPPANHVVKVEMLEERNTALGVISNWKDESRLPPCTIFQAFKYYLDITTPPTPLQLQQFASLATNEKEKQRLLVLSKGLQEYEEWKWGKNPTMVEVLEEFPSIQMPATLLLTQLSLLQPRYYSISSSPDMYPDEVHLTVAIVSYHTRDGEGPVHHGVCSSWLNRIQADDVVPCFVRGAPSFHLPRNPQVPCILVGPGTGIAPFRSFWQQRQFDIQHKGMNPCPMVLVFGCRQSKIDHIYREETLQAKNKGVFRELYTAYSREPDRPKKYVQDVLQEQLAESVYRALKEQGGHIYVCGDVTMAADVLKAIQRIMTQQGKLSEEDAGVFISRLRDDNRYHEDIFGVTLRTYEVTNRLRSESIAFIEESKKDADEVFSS

## NC(=O)[C@@H]1C[C@@H](NC(=O)[C@@H](N)CCC/N=C(\N)N[N+](=O)[O-])CN1
[1]
  Activity: 10%
[2]
  pIC50: 4.19
Nitric oxide synthase 1 [3]
  pIC50: 6.19
[4]
  pKi: 4.54

## N=C(NCCC[C@H](N)C(=O)NC1CNC(C(N)=O)C1)N[N+](=O)[O-] (single isomer, unassigned)
[1]
  Activity: 78%
[2]
  pIC50: 3.36
Nitric oxide synthase 1 [3]
  pIC50: 5.02
Nitric oxide synthase 1 [5]
  pKi: 5.96
[4]
  pKi: 3.70
